Screening data from PubChem.
Hits are enriched below; roughly 1.6% of the tested compounds scored in any of these assays.
RAD54 inh: blocks human RAD54 Holliday junction branch migration; Q92698; FAM/BHQ fluorescence; inhibition, % at 10.4 µM; actives 0.14% (n = 360,000);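 active = mean normalized replicate activity at least 40 and at least half of replicates scoring 40 or more; inconclusive = only one of the two criteria met; inactive = mean below 40 and under half of replicates reaching 40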;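 also: 0% = median of neutral control wells and 100% = median of positive control wells; inhibitors cause a drop in the FAM fluorescence signal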
Target sequence (Q92698 whole entry, looked up): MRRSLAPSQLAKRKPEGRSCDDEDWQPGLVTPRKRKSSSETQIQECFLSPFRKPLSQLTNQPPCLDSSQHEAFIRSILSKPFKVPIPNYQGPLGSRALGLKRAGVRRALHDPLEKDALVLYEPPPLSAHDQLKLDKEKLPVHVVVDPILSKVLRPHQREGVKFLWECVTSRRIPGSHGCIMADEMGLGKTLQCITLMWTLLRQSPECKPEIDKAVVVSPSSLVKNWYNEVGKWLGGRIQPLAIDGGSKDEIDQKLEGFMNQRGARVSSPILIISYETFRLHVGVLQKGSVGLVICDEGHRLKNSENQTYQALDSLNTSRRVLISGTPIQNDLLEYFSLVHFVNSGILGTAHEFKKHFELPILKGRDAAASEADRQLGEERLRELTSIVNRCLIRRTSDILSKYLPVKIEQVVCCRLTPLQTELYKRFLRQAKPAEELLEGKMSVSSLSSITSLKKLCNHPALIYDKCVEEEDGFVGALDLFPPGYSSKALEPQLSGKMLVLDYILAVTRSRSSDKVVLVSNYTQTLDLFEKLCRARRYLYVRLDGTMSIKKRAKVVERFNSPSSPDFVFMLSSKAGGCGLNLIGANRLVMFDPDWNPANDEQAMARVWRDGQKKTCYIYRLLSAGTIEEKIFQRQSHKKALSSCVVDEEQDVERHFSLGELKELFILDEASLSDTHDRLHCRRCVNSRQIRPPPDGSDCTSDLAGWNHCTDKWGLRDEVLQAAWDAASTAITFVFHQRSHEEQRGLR
PvdQ acylase: blocks Pseudomonas aeruginosa PvdQ acylase activity; purified PvdQ acylase, fluorescence plate reader; inhibition, % at 10 µM; actives 0.063% (n = 340,000); in the data active = inhibition above about 30%, passing the limit was not always enough; inconclusive = no clear call, values can overlap the other calls;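 also: 0% = vehicle neutral wells and 100% = reference inhibitor wells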
S100A4 inh HTS: inhibitors of human S100A4 binding to myosin IIA peptide. inhibition, % at 10.7 µM. AID 652163. S100A4/TAMRA-MyoIIA peptide fluorescence polarization. P26447. actives 0.14% (n = 360,000);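 active = mean inhibition of at least 70% across replicates, with every replicate also reaching that level; inconclusive = mean inhibition reaches 70% but some replicates fall short; inactive = mean inhibition below 70%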
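Test system – S100A4 monomer (human) · Compound – single-point compound testing · Schedule – 5 min incubation before reading · Probe or stimulus – TAMRA-labelled myosin IIA heavy-chain peptide probe, 5 nM · Benchmarks – neutral control DMSO, positive control TFP · Medium – Calcium-containing HEPES buffer, pH 7.2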
dFosB act-1: mouse delta FosB homodimer activation. P13346. purified delta FosB, TAMRA-CDK5 oligo fluorescence polarization; percent of positive-control signal above neutral wells. activation, % at 25 µM. actives 0.99% (n = 340,000). AID 493131;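 active = mean activation above about 17%, with every replicate also reaching it, limit read from the data, passing the limit was not always enough; inconclusive = only one of the two conditions met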
SR-BI DiI inh: inhibitors of mouse SR-BI mediated HDL lipid uptake. Q61009. ldlA[mSR-BI] CHO cells, DiI-HDL uptake fluorescence, 3 h. inhibition, % at 12.5 µM. actives 0.96% (n = 320,000);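 active = mean replicate inhibition of at least 70% and a set share of replicates each scoring 70 or more; inconclusive = meets just one of the two criteria; inactive = fails both criteria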;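 also: 0% = median of neutral control wells and 100% = median of positive control wells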
SR-BI DiI-HDL act: SR-BI HDL lipid transfer activation; CHO ldlA[mSR-BI] cells, DiI-HDL uptake fluorescence, 3 h; 100 = double the neutral-control signal; activation, % at 12.5 µM; actives 0.096% (n = 320,000);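 active = mean replicate activation of at least 60% and every replicate at or above 60%; inconclusive = mean or all-replicate condition met, but not both; inactive = mean below 60% and not all replicates reaching 60%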;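 also: 0% = median plate neutral-control signal and 100% = twice that signal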
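Test system: SR-BI-overexpressing, LDLR-lacking CHO cells; Medium: Ham's F12 with 0.5% BSA, HEPES 25 mM, pH 7.4; Schedule: 3 h, 37 °C; Technique: bottom-read fluorescence, 550/595 nm.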
dFosB act-2: enhances mouse delta FosB homodimer binding to DNA; 2,400 tested, under 10 active; shares compounds with dFosB act-1; AID 588690; purified delta FosB, TAMRA-CDK5 oligo fluorescence polarization; normalised: neutral wells 0, positive control 100; activation, % at 24.9 µM;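 active = highest replicate activation at or above 34% and every replicate reaching that threshold; inconclusive = meets only one of the two criteria; inactive = meets neither criterion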;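 also: higher polarization means more probe DNA bound by delta FosB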
* hit, by the source's call; ? = inconclusive; nt = no result given.

SMILES	RAD54 inh	PvdQ acylase	S100A4 inh HTS	dFosB act-1	SR-BI DiI inh	SR-BI DiI-HDL act	dFosB act-2
COc1ccc(/C=C/C(=O)OCC(=O)Nc2cc(C(F)(F)F)ccc2Cl)cc1	nt	-7.4	0.3	30.8*	-20.2	20.2	0.9
O=C(CSc1nnnn1-c1ccccc1)Nc1ncc(Cc2ccccc2Cl)s1	nt	-1.4	3.1	38.9*	-0.7	0.7	0.4
CCOc1ccc(NC(=S)NC(=O)/C=C/c2ccc(OC)c(OC)c2)c([N+](=O)[O-])c1	8.3	3.0	nt	24.5*	41.0	-41.0	3.7
CCc1cccc(OCCOC(=O)CNS(=O)(=O)c2ccc(NC(C)=O)cc2)c1	0.2	-6.5	-1.6	56.1*	-3.1	3.1	3.0
COc1ccc(NC(=O)COC(=O)c2ccc(-n3cnnn3)cc2)cc1Cl	-2.2	8.3	-4.8	34.7*	23.7	-23.7	-15.4
CCCCNC(=O)CCn1c(=O)c2ccccc2n(CC(=O)NCCc2ccc(OC)c(OC)c2)c1=O	nt	-2.0	4.3	-10.3	nt	nt	nt
Cc1ccc(NC(=O)/C(C#N)=C/c2ccc(C)s2)c(C)c1	-20.4	-9.0	nt	16.7*	nt	nt	3.8
O=C(N/N=C/c1ccncc1)c1cccc(NC(=O)c2ccc(Cl)cc2)c1	nt	-4.1	7.2	41.1*	62.4	-62.4	5.0
CN(C)C(=O)C[C@@H]1C[C@@H]2c3cc(NC(=O)Nc4ccc(C(F)(F)F)cc4)ccc3O[C@@H]2[C@H](CO)O1	3.5	nt	5.7	nt	nt	nt	nt
Cc1ccc(NC(=O)CSc2nc3c([nH]c4ccccc43)c(=O)n2C)cc1	0.0	-11.1	2.1	8.1	40.4	-40.4	nt
C[C@@H]1CN([C@H](C)CO)C(=O)Cc2cc(NS(=O)(=O)c3cccs3)ccc2O[C@@H]1CN(C)C(=O)NC1CCCCC1	6.5	nt	-0.3	nt	nt	nt	nt
C[C@@H]1CN([C@H](C)CO)C(=O)Cc2cc(NC(=O)Nc3ccccc3)ccc2O[C@@H]1CN(C)S(C)(=O)=O	-6.6	nt	2.6	nt	nt	nt	nt
O=C(NCC(c1ccco1)N1CCc2ccccc2C1)c1ccc(Cl)c([N+](=O)[O-])c1 (stereo unspecified)	-4.9	-11.9	16.0	2.4	-22.9	22.9	nt
O=C(NC(NC(=S)Nc1c(Cl)cccc1Cl)C(Cl)(Cl)Cl)OCc1ccccc1 (stereo unspecified)	nt	-9.2	-4.0	16.3*	19.4	-19.4	5.5
COc1ccc(N(CC(=O)Nc2ccc(F)c(Cl)c2)S(=O)(=O)c2c(C)noc2C)cc1	2.3	7.5	nt	27.8*	-1.4	1.4	2.3
O=C1c2ccccc2C(=O)c2c1ccc(C(=O)N1CCCCC1)c2NCCO	13.8	-0.5	nt	-5.3	13.3	-13.3	nt
CCOc1cc(/C=C2\SC(=S)N(C(C(=O)O)c3ccccc3)C2=O)ccc1O (stereo unspecified)	-184.8	-1.0	-9.4	9.4	-8.0	8.0	nt
O=C(O)c1ccccc1OC(C(=O)Nc1cc(Cl)cc(Cl)c1)c1ccccc1 (stereo unspecified)	4.9	-3.1	-4.0	35.8*	nt	nt	0.3
COc1ccc(-c2cn(CC[C@@H]3CC[C@H](NS(=O)(=O)c4ccccc4C)[C@H](CO)O3)nn2)cc1	0.5	nt	1.7	nt	nt	nt	nt
O=C(CSCc1ccc(Cl)cc1)N/N=C/c1c(Cl)cccc1Cl	-6.9	-6.9	-2.0	26.9*	-9.9	9.9	1.1
COc1ccc(C(=O)Nc2ccccc2C(=O)NC(Cc2ccc(O)cc2)C(=O)NNC(=O)c2ccccc2Cl)cc1 (stereo unspecified)	0.4	5.3	nt	42.2*	42.3	-42.3	5.4
C[C@@H]1CCCCO[C@H](CN(C)S(=O)(=O)c2ccccc2)[C@H](C)CN([C@@H](C)CO)C(=O)c2cc(NS(=O)(=O)c3ccccc3)ccc2O1	-13.8	nt	-4.5	nt	nt	nt	nt
Cc1noc(C)c1NC(=O)N(C)C[C@@H]1Oc2ccc(NC(=O)C3CC3)cc2CC(=O)N([C@H](C)CO)C[C@@H]1C	3.4	nt	-5.7	nt	nt	nt	nt
CC(=O)Nc1ccc(NC(=O)COc2ccc(-c3ccc(C#N)cc3)cc2)cc1	5.5	2.6	4.1	33.6*	-20.0	20.0	4.3
O=C(CSc1n[nH]c(-c2ccco2)n1)Nc1sc2c(c1C(=O)Nc1ccccc1)CCCC2	8.5	7.1	nt	25.2*	33.7	-33.7	0.6
SMILES	RAD54 inh	PvdQ acylase	S100A4 inh HTS	dFosB act-1	SR-BI DiI inh	SR-BI DiI-HDL act	dFosB act-2
CN(NC(=O)c1ccc(Cl)cc1)c1nc(-c2ccccc2)nnc1C(F)(F)F	-0.4	1.0	nt	31.9*	-28.8	28.8	5.8
Nc1nc(SCC(=O)Nc2ccc(F)cc2)[nH]c(=O)c1NC(=O)c1ccc(F)c(F)c1	-14.2	-13.4	1.3	26.6*	-26.1	26.1	-0.7
CCC(=O)N1C[C@@H]2[C@H](c3ccccc31)[C@H](CO)N2Cc1ccccc1F	-7.1	nt	2.7	nt	nt	nt	nt
O=C(CCc1nc2ccccc2c(=O)[nH]1)Nc1nnc(SCc2ccc(F)cc2)s1	nt	-11.8	7.9	89.7*	-5.3	5.3	5.3
Cc1ccc(C(=O)Nc2ccc(S(=O)(=O)N3CCOCC3)cc2)cc1	-1.7	20.2	-1.0	0.0	41.9	-41.9	nt
Cc1cc(C)c(NC(=O)CS(=O)CC(=O)Nc2ccc(F)cc2F)c(C)c1 (stereo unspecified)	13.4	-4.5	-16.4	22.6*	0.9	-0.9	1.2
COc1cccc(Nc2nc(N)nc(-c3oc4ccccc4c3C)n2)c1	14.5	-15.8	nt	59.6*	5.8	-5.8	0.4
CCOc1ccccc1CNC(=O)CCNC(=O)Cn1ccc2ccccc2c1=O	0.3	7.4	nt	22.7*	11.9	-11.9	2.1
Cc1sc2ncnc(N3CCC(C(=O)Nc4nc(-c5ccc(F)cc5)cs4)CC3)c2c1C	-9.5	-11.0	-4.2	18.0*	22.7	-22.7	-0.8
CCOC(=O)C1=C(CN2CCOCC2)NC(=O)NC1c1cc(C)ccc1C (stereo unspecified)	3.1	7.9	nt	-7.5	12.5	-12.5	nt
C[C@@H]1CN([C@H](C)CO)C(=O)c2cc(NC(=O)CCCCCC(=O)Nc3ccccc3N)ccc2O[C@H]1CN(C)S(=O)(=O)c1cn(C)cn1	nt	nt	7.1	nt	nt	nt	nt
C[C@H]1CN([C@@H](C)CO)S(=O)(=O)c2ccc(C#CCN(C)C)cc2O[C@H]1CN(C)C	-32.5	nt	7.5	nt	nt	nt	nt
CCOc1cc2[nH]c(=S)n(Cc3ccc(C(=O)NCC(OC)OC)cc3)c(=O)c2cc1OCC	-4.5	-9.2	nt	1.8	20.1	-20.1	nt
O=C(N/N=C/c1cn(-c2ccccc2)nc1-c1cccs1)c1ccncc1	nt	4.4	nt	-14.8	37.4	-37.4	nt
CO[C@@H]1CN(C)C(=O)c2ccc(NC(=O)c3ccccn3)cc2OC[C@@H](C)N(C(=O)C2CCCC2)C[C@H]1C	0.2	nt	7.7	nt	nt	nt	nt
